The list is not random: actives were taken first. Their share in the collection is about 2.3%.
Beta apoptosis: beta cell apoptosis inhibition. actives 0.8% (n = 300,000). protection from apoptosis, % (no concentration beside the values). AID 435005. INS-1E cytokine-induced death, ATP luminescence, 48 h; percent of positive-control rescue, neutral wells zero;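 active = Every replicate reaches about 75%, or at least half do and their mean reaches it too, limit read from the data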;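 also: higher means more ATP so stronger rescue from cytokine killing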
HIF act: HIF pathway transcriptional activation; U2OS HRE-luciferase reporter, luminescence; normalized: DMSO 0%, desferrioxamine 100%; activation, % at 7.5 µM (by protocol); actives 0.32% (n = 300,000);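 active = mean activation of at least 10% of the iron chelator positive control signal, with at least half of replicates also reaching 10%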
KLF5 inh: kruppel-like factor 5 inhibition | DLD-1 KLF5 promoter-luciferase reporter, luminescence | inhibition, % at 5 µM | actives 0.23% (n = 290,000) | AID 1700;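 active = inhibition above a per-plate limit of that plate's mean compound inhibition plus 3 SD, cut at about 60% in these data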;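 also: higher means less KLF5 promoter-driven luciferase light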
T cruzi inh: T. cruzi replication inhibition; T. cruzi beta-gal in NIH3T3, luminescence, 90 h; inhibition, % (test concentration not listed); actives 1.4% (n = 300,000);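 active = mean inhibition across valid replicates above about 55%, limit read from the data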;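 also: signal also drops with host cell toxicity which is not excluded here; higher percent means less beta-gal luminescence so fewer parasites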
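Test system: β-gal T. cruzi (Tulahuen C4) inside NIH/3T3 cells / Quantity: 5,000 cells/well / Measured by: luminescence from GalScreen with 0.05% NP40, read after 60 min / Medium: DMEM plus 2% FBS / Measure: parasite load inhibition, % / Reagent: Tulahuen C4 trypomastigotes, 5000/well / Schedule: co-culture of at least 90 h after 3 h attachment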
A1 inh: inhibitors of the anti-apoptotic protein A1, read as caspase activation. MEF A1-2A-BIM cells, Caspase-Glo 3/7 luminescence, 3 h; percent of clofoctol response, vehicle zero. caspase activation, % (concentration not given with the values). actives 0.066% (n = 330,000). AID 2462;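 active = over half of replicate activation scores above 10%, or exactly half above 10 with the replicate mean above 10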
KLF5 inh confirm: confirmation of KLF5 inhibitors | inhibition, % at 4 µM | DLD-1 KLF5 promoter firefly luciferase reporter, luminescence | shares compounds with KLF5 inh | actives 79% (n = 610) | AID 1834;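 active = inhibition above a set limit taken from the earlier primary screen, cut at about 63% in these data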
IEC-6 tox: kills rat IEC-6 cells in KLF5 counter-screen. shares compounds with KLF5 inh. IEC-6 rat intestinal cells, viability luminescence. inhibition, % at 4 µM. actives 56% (n = 610). AID 1905; in the data active = inhibition above about 23%;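 also: cells exposed to compounds for 48 hours before viability read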
Of the large screens only hits and unclear results are named; the others gave an inactive call (follow-up assays come after a bar, where shown).

O=C(N/N=C/c1cc2c(cc1Br)OCO2)c1ccccn1	none
CCCn1c(C)cs/c1=N\C(=S)Nc1ccccc1	KLF5 inh 118.4 | KLF5 inh confirm inactive | IEC-6 tox inactive
Nc1ccc(C(=O)n2c3ccccc3c3ccccc32)cc1	KLF5 inh 78.8 | KLF5 inh confirm 85.4 | IEC-6 tox 59.9
COc1cc(-c2noc(C)c2/C=C/c2cccc([N+](=O)[O-])c2)cc(OC)c1OC	KLF5 inh 64 | KLF5 inh confirm 79 | IEC-6 tox 54
O=C(c1ccccc1)c1cc([N+](=O)[O-])ccc1N1CCOCC1	KLF5 inh 73.6 (no result: Beta apoptosis) | KLF5 inh confirm 72.4 | IEC-6 tox 57.7
O=C(Cc1n[nH]c(=O)c2ccccc12)OCC(=O)c1ccc2c(c1)OCCO2	KLF5 inh 77.0 | KLF5 inh confirm 65.4 | IEC-6 tox 71.5
COc1cccc2c1C(CO)N1C(C#N)C3CC(C(=O)O)C(C1C2)N3C (stereo unspecified)	KLF5 inh 110 (no result: HIF act, T cruzi inh) | KLF5 inh confirm 109 | IEC-6 tox 100
CC(C)(C)c1ccc(/C=N/Nc2ccc(C(=O)O)cc2)cc1	KLF5 inh 66 | KLF5 inh confirm 94 | IEC-6 tox 34
Cc1cc(C)cc(OCC(=O)OCC(=O)NC2CCCCCCC2)c1	none (no result: KLF5 inh)
O=C(O)c1cc2cc(Oc3ccccc3)ccc2[nH]1	none
COc1cccc(CC2(CO)CCCN(Cc3[nH]c4ccc(C)cc4c3C)C2)c1 (stereo unspecified)	none
COc1ccc(OC)c(Nc2c3c(nc4ccccc24)CCC3)c1	KLF5 inh 64, T cruzi inh 59 | KLF5 inh confirm 111 | IEC-6 tox 63
CCC(C)(C)C1CCC(=NNc2nc3ccccc3[nH]2)CC1 (stereo unspecified)	none
N/C(=N\OC(=O)c1ccc2ccccc2c1)c1ccccn1	KLF5 inh 86 | KLF5 inh confirm inactive | IEC-6 tox inactive
CC1(C)COCN1S(=O)(=O)c1ccc(C(=O)Nc2nnc(-c3ccc(Cl)s3)o2)cc1	none (no result: Beta apoptosis)
Oc1c(C(c2cccs2)N2CCN(c3ccccc3)CC2)ccc2cccnc12 (stereo unspecified)	Beta apoptosis 108.9, KLF5 inh 69.1 (no result: HIF act, T cruzi inh) | KLF5 inh confirm inactive | IEC-6 tox inactive
COc1cccc(CC2(CO)CCCN(Cc3ccc(CO)o3)C2)c1 (stereo unspecified)	none
CCCc1ccc(C(=O)O/N=C(\N)c2ccccn2)cc1	KLF5 inh 102 | KLF5 inh confirm 97 | IEC-6 tox inactive
C[C@@H]1C=CC(=O)O[C@@H]1c1ccc(C(F)(F)F)cc1	KLF5 inh 61.8 | KLF5 inh confirm inactive | IEC-6 tox inactive
O=C(Oc1ccccc1)N1CCN(C(=O)c2ccco2)CC1	none
O=C(Nc1cccc(-c2csc(Nc3cccc(C(F)(F)F)c3)n2)c1)c1ccccc1	none (no result: KLF5 inh)
COc1cc(/C=N/O)ccc1OCc1ccc(C(=O)O)cc1	KLF5 inh 83.9 | KLF5 inh confirm 94.5 | IEC-6 tox inactive
CCOc1ccc2c(c1)sc(N)[n+]2Cc1cc(C)cc2cccnc12	KLF5 inh 76 | KLF5 inh confirm 73 | IEC-6 tox 67
Cc1ccc(-c2nc(-c3ccccn3)no2)cc1Cl	KLF5 inh 69.8 | KLF5 inh confirm 89.0 | IEC-6 tox inactive
CCOc1cc(C#N)c(NC(=O)c2cccnc2)cc1OCC	KLF5 inh 73 | KLF5 inh confirm 79 | IEC-6 tox 50
Cc1cc(C)c2nc(NC(=O)[C@@H](NC(=O)c3cccc(S(=O)(=O)N4CCOCC4)c3)C(C)C)sc2c1	KLF5 inh 74 | KLF5 inh confirm 100 | IEC-6 tox 45
CN1Cc2cc(C(=O)c3cc(Cl)cc(CSc4ncccn4)c3O)cnc2NC1=O	KLF5 inh 75.2 | KLF5 inh confirm 84.9 | IEC-6 tox 59.2
O=C(Nc1ccc(N2CCCCC2)cc1)c1ccccn1	KLF5 inh 104 | KLF5 inh confirm 100 | IEC-6 tox inactive
CC1=NN(c2nc3ccccc3[nH]2)C(=O)C1Cc1ccccc1 (stereo unspecified)	Beta apoptosis 98.9, KLF5 inh 62.7 | KLF5 inh confirm 80.8 | IEC-6 tox inactive
Cc1ccc(-c2cc(C(=O)Nc3cnn(C45CC6CC(CC(C6)C4)C5)c3)no2)cc1	none
Cc1ccc(S(=O)(=O)N2CCN(c3cccc(C)c3)CC2)cc1	none
CC(C)(C)c1ccc(C(=O)O/N=C(\N)c2ccccc2)cc1	KLF5 inh 71 | KLF5 inh confirm 66 | IEC-6 tox inactive
COc1ccc(C(=O)Nc2ccc(S(=O)(=O)N(C)c3ccccc3)cc2)cc1	none (no result: Beta apoptosis, KLF5 inh)
Cc1nn(-c2nc3ccccc3[nH]2)c(=O)c2ccccc12	Beta apoptosis 86, KLF5 inh 110 | KLF5 inh confirm 105 | IEC-6 tox 63
CN(C(=O)COC(=O)/C=C/c1cccc([N+](=O)[O-])c1)C1CCS(=O)(=O)C1 (stereo unspecified)	KLF5 inh 83 | KLF5 inh confirm 97 | IEC-6 tox inactive
CCCCCC(=O)N[C@@H](c1ccccc1)[C@@H](O)C(=O)O[C@H]1C[C@@]2(O)[C@@H](OC(=O)c3ccccc3)C3[C@](C)(C(=O)[C@H](OC(C)=O)C(=C1C)C2(C)C)[C@@H](O)C[C@H]1OC[C@@]31OC(C)=O (stereo partly specified)	KLF5 inh 66 | KLF5 inh confirm 84 | IEC-6 tox 88
CN(CC(=O)Nc1ccc(F)c(F)c1F)C(=O)C1CCC1	none (no result: KLF5 inh)
COc1cc(C(=O)N/N=C(\C)Cc2ccccc2)cc(OC)c1OC	KLF5 inh 76 | KLF5 inh confirm inactive | IEC-6 tox inactive
Cc1ccc(N2C(=O)c3cccc4c(N)ccc(c34)C2=O)c2cccnc12	KLF5 inh 63 | KLF5 inh confirm 90 | IEC-6 tox 72
C/C(CC(=O)Nc1cccc(F)c1)=N\NC(=O)c1ccncc1	none
CCCCC(=O)NC(c1ccc(C(C)C)cc1)c1ccc2cccnc2c1O (stereo unspecified)	HIF act 103.1, KLF5 inh 68.7 (no result: Beta apoptosis) | KLF5 inh confirm 79.7 | IEC-6 tox 45.5
C/C=C(\C)C(=O)O[C@@H]([C@H](O)c1cc2ccc(=O)oc2cc1OC)C(C)(C)O	none (no result: HIF act, KLF5 inh, T cruzi inh)
O=C(O)c1ccc(N/N=C/c2ccc3c(c2)OCO3)cc1	none (no result: Beta apoptosis)
N/C(=N\OC(=O)c1ccc2ccccc2c1)c1ccncc1	none
C=CCn1c(-c2ccc(S(=O)(=O)N3CCOCC3)cc2)csc1=Nc1ccccc1	none
CC(=O)c1c(C)[nH]c(C(=O)Nc2ccc(F)cc2F)c1C	none
CC(C)N1CCN(Cc2ccc(-c3ccccc3)cc2)CC1CCO (stereo unspecified)	none (no result: Beta apoptosis)
O=C(NC(=O)c1ccccc1)Nc1ccccn1	KLF5 inh 84.3 | KLF5 inh confirm 65.6 | IEC-6 tox 32.5
Cc1c(C)c2ccc(OCC(=O)Nc3ccccn3)c(C)c2oc1=O	KLF5 inh 91.3 | KLF5 inh confirm inactive | IEC-6 tox inactive
NNC(=O)c1cc(NS(=O)(=O)c2cccs2)cc(NS(=O)(=O)c2cccs2)c1	none (no result: HIF act, KLF5 inh, T cruzi inh)
COc1ccccc1C(=O)NC(CCSC)C(=O)OCC(=O)N1CCCC1=O (stereo unspecified)	none (no result: HIF act, KLF5 inh, T cruzi inh)

Compound activity deposited in PubChem BioAssay by several laboratories.
